pIC50: −log10 of the molar value.
What was measured:
OVCAR-4 = test: Antiproliferative activity against human OVCAR4 cells after 48 hrs; type: functional; conditions: OVCAR-4, 48 h; for TGI: read-out: Log TGI (converted)
Method in brief: (§1)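 NCI 60-cell screen. Cells were grown in RPMI 1640 with 5% FBS and 2 mM L-glutamine, then plated at 5,000–40,000 cells/well according to doubling time and preincubated for 24 h at 37 °C in 5% CO2. Compounds were dissolved in DMSO at 400× the top final concentration and tested at five 10-fold dilutions from 10−4 to 10−8 M for 48 h. Growth was read spectrophotometrically; GI50 is 50% net protein reduction.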

RXF 393 = test: Antiproliferative activity against human RXF393 cells after 48 hrs; type: functional; conditions: RXF 393, 48 h; for CC50: read-out: Log LC50 (the source's name) (converted); for TGI: read-out: Log TGI (converted); method in brief: as §1
OVCAR-8 = test: Antiproliferative activity against human OVCAR8 cells after 48 hrs; type: functional; conditions: OVCAR-8, 48 h; for TGI: read-out: Log TGI (converted); method in brief: as §1
OVCAR-5 = test: Antiproliferative activity against human OVCAR5 cells after 48 hrs; type: functional; conditions: OVCAR-5, 48 h; for CC50: read-out: Log LC50 (the source's name) (converted); for TGI: read-out: Log TGI (converted); method in brief: as §1
A498 = test: Antiproliferative activity against human A498 cells after 48 hrs; type: functional; conditions: A498, 48 h; for CC50: read-out: Log LC50 (the source's name) (converted); for TGI: read-out: Log TGI (converted); method in brief: as §1
SK-MEL-2 = test: Antiproliferative activity against human SKMEL2 cells after 48 hrs; type: functional; conditions: SK-MEL-2, 48 h; for TGI: read-out: Log TGI (converted); method in brief: as §1
HCT-116 = test: Antiproliferative activity against human HCT116 cells after 48 hrs; type: functional; conditions: HCT-116, 48 h; for TGI: read-out: Log TGI (converted); method in brief: as §1
MDA-MB-435 = test: Antiproliferative activity against human MDA-MB-435 cells after 48 hrs; type: functional; conditions: Homo sapiens, MDA-MB-435, 48 h; for TGI: read-out: Log TGI (converted); method in brief: as §1
OVCAR-3 = test: Antiproliferative activity against human OVCAR-3 cells after 48 hrs; type: functional; conditions: OVCAR-3, 48 h; for TGI: read-out: Log TGI (converted); method in brief: as §1
MOLT-4 = test: Antiproliferative activity against human MOLT4 cells after 48 hrs; type: functional; conditions: MOLT-4, 48 h; for TGI: read-out: Log TGI (converted); method in brief: as §1
M14 = test: Antiproliferative activity against human M14 cells after 48 hrs; type: functional; conditions: M14, 48 h; for TGI: read-out: Log TGI (converted); method in brief: as §1
HCT-15 = test: Antiproliferative activity against human HCT15 cells after 48 hrs; type: functional; conditions: Homo sapiens, HCT-15, 48 h; for TGI: read-out: Log TGI (converted); method in brief: as §1
ACHN = test: Antiproliferative activity against human ACHN cells after 48 hrs; type: functional; conditions: for CC50: read-out: Log LC50 (the source's name) (converted); for TGI: read-out: Log TGI (converted); method in brief: as §1
A549 = test: Antiproliferative activity against human A549 cells after 48 hrs; type: functional; conditions: A549, 48 h; for CC50: read-out: Log LC50 (the source's name) (converted); for TGI: read-out: Log TGI (converted); method in brief: as §1
UACC-257 = test: Antiproliferative activity against human UACC257 cells after 48 hrs; type: functional; conditions: UACC-257, 48 h; for CC50: read-out: Log LC50 (the source's name) (converted); for TGI: read-out: Log TGI (converted)
Method in brief: (§2)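 NCI 60-cell-line screen. Lines grown in RPMI 1640 with 5% fetal bovine serum and 2 mM L-glutamine, plated at 5,000–40,000 cells/well according to doubling time, left 24 h at 37 °C in 5% CO2. Drug stocks in DMSO at 400-fold the top final concentration. Five 10-fold dilutions, 10−4 to 10−8 M, incubated 48 h. Growth read spectrophotometrically as net protein; GI50 taken as 50% reduction.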

SF-539 = test: Antiproliferative activity against human SF539 cells after 48 hrs; type: functional; conditions: SF-539, 48 h; for TGI: read-out: Log TGI (converted); method in brief: as §1
KM12 = test: Antiproliferative activity against human KM12 cells after 48 hrs; type: functional; conditions: Homo sapiens, KM12, 48 h; for CC50: read-out: Log LC50 (the source's name) (converted); for TGI: read-out: Log TGI (converted); method in brief: as §1
LOX IMVI = test: Antiproliferative activity against human LOXIMVI cells after 48 hrs; type: functional; conditions: for TGI: read-out: Log TGI (converted); method in brief: as §1
NCI-H522 = test: Antiproliferative activity against human NCI-H522 cells after 48 hrs; type: functional; conditions: NCI-H522, 48 h; for CC50: read-out: Log LC50 (the source's name) (converted); for TGI: read-out: Log TGI (converted); method in brief: as §1
SK-MEL-28 = test: Antiproliferative activity against human SKMEL28 cells after 48 hrs; type: functional; conditions: SK-MEL-28, 48 h; for TGI: read-out: Log TGI (converted); method in brief: as §1
Malme-3M = test: Antiproliferative activity against human MALME3M cells after 48 hrs; type: functional; conditions: for TGI: read-out: Log TGI (converted); method in brief: as §1
K562 = test: Antiproliferative activity against human K562 cells after 48 hrs; type: functional; conditions: K562, 48 h; for TGI: read-out: Log TGI (converted); method in brief: as §1
UACC-62 = test: Antiproliferative activity against human UACC62 cells after 48 hrs; type: functional; conditions: UACC-62, 48 h; for TGI: read-out: Log TGI (converted); method in brief: as §2
[1] = Antiproliferative activity against human HL60(TB) cells after 48 hrs; type: functional, HL-60(TB); conditions: HL-60, 48 h; for TGI: read-out: Log TGI (converted)
Method in brief: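 NCI 60-line panel screen: cells grown in RPMI 1640 with 5% fetal bovine serum and 2 mM L-glutamine, plated at 5,000–40,000 cells/well by doubling time, and preincubated 24 h at 37 °C in 5% CO2. Drugs were solubilised in DMSO at 400-fold the final maximum and tested at five 10-fold dilutions from 10−4 to 10−8 M for 48 h. Net protein was read spectrophotometrically, and the concentration giving 50% reduction was reported as log10 GI50.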

SNB-19 = test: Antiproliferative activity against human SNB19 cells after 48 hrs; type: functional; conditions: SNB-19, 48 h; for TGI: read-out: Log TGI (converted); method in brief: as §1
MCF7 = test: Antiproliferative activity against human MCF7 cells after 48 hrs; type: functional, cell-based; conditions: MCF7, 48 h
MDA-MB-231 = test: Antiproliferative activity against human MDA-MB-231 cells after 48 hrs; type: functional; conditions: MDA-MB-231, 48 h; for TGI: read-out: Log TGI (converted); method in brief: as §1
RPMI-8226 = test: Antiproliferative activity against human RPMI8226 cells after 48 hrs; type: functional; conditions: RPMI-8226, 48 h; method in brief: as §1
HOP-92 = test: Antiproliferative activity against human HOP92 cells after 48 hrs; type: functional; conditions: HOP-92, 48 h; method in brief: as §1
[2] = read-out: Log LC50 (the source's name) (converted)

## C[C@H](NC(=O)CCCCCCCCCCCCCCC[n+]1ccccc1)[C@H](O)c1ccccc1.[Br-]
OVCAR-4
  GI50: 1.66 µM
  LC50: 42.7 µM
  TGI: 12.3 µM
RXF 393
  GI50: 12 µM
  CC50: 74.1 µM
  TGI: 29.5 µM
OVCAR-8
  GI50: 3.89 µM
  TGI: 22.9 µM
OVCAR-8; [2]
  CC50: > 100 µM
OVCAR-5
  GI50: 11 µM
  CC50: 51.3 µM
  TGI: 24 µM
A498
  GI50: 17.8 µM
  CC50: 57.5 µM
  TGI: 32.4 µM
SK-MEL-2
  GI50: 2.88 µM
  LC50: 60.3 µM
  TGI: 7.41 µM
HCT-116
  GI50: 3.47 µM
  LC50: 38.9 µM
  TGI: 14.8 µM
MDA-MB-435
  GI50: 2.63 µM
  LC50: 25.7 µM
  TGI: 7.24 µM
OVCAR-3
  GI50: 1.32 µM
  LC50: 26.3 µM
  TGI: 6.46 µM
MOLT-4
  GI50: 4.9 µM
  LC50: 63.1 µM
  TGI: 18.6 µM
M14
  GI50: 6.31 µM
  LC50: 46.8 µM
  TGI: 19.5 µM
HCT-15
  GI50: 57.5 µM
  LC50: > 100 µM
  TGI: > 100 µM
ACHN
  GI50: 21.9 µM
  CC50: 91.2 µM
  TGI: 44.7 µM
A549
  GI50: 5.13 µM
  CC50: 67.6 µM
  TGI: 21.9 µM
UACC-257
  GI50: 2.24 µM
  CC50: 38.9 µM
  TGI: 8.32 µM
SF-539
  GI50: 3.39 µM
  LC50: 39.8 µM
  TGI: 14.1 µM
KM12
  GI50: 2.75 µM
  CC50: 36.3 µM
  TGI: 11.5 µM
LOX IMVI
  GI50: 4.07 µM
  LC50: 44.7 µM
  TGI: 14.8 µM
NCI-H522
  GI50: 2.04 µM
  CC50: 50.1 µM
  TGI: 13.2 µM
SK-MEL-28
  GI50: 2.34 µM
  LC50: 20.4 µM
  TGI: 6.03 µM
Malme-3M
  GI50: 2.45 µM
  LC50: 20 µM
  TGI: 5.89 µM
K562
  GI50: 0.912 µM
  LC50: 77.6 µM
  TGI: 15.8 µM
UACC-62
  GI50: 1.86 µM
  LC50: 25.1 µM
  TGI: 5.75 µM
[1]
  GI50: 1.48 µM
  LC50: 31.6 µM
  TGI: 4.37 µM
SNB-19
  GI50: 3.09 µM
  TGI: 13.2 µM
SNB-19; [2]
  CC50: 38 µM
MCF7
  GI50: 1.48 µM
  LC50: 20.9 µM
MCF7; read-out: Log TGI (converted)
  TGI: 4.79 µM
MDA-MB-231
  GI50: 3.24 µM
  LC50 (50% lethal concentration): 42.7 µM
  TGI: 33.1 µM

## CCCCCCCCCCCCCCN[C@H](C)[C@@H](O)c1ccccc1.Cl
OVCAR-4
  GI50: 2.14 µM
  LC50: 6.76 µM
  TGI: 3.8 µM
RXF 393
  GI50: 1.38 µM
  CC50: 5.5 µM
  TGI: 2.75 µM
OVCAR-8
  GI50: 1.82 µM
  TGI: 3.8 µM
OVCAR-5
  GI50: 2 µM
  CC50: 6.17 µM
  TGI: 3.47 µM
A498
  GI50: 3.16 µM
  CC50: 74.1 µM
  TGI: 6.46 µM
SK-MEL-2
  GI50: 2 µM
  LC50: 8.13 µM
  TGI: 3.98 µM
HCT-116
  GI50: 1.86 µM
  LC50: 5.75 µM
  TGI: 3.24 µM
MDA-MB-435
  GI50: 1.78 µM
  LC50: 5.62 µM
  TGI: 3.16 µM
OVCAR-3
  GI50: 1.74 µM
  LC50: 6.03 µM
  TGI: 3.24 µM
MOLT-4
  GI50: 0.871 µM
  LC50: 4.9 µM
  TGI: 2.19 µM
RPMI-8226
  GI50: 3.39 µM
RPMI-8226; [2]
  CC50: 7.24 µM
RPMI-8226; read-out: Log TGI (converted)
  TGI: 3.63 µM
M14
  GI50: 1.86 µM
  LC50: 6.17 µM
  TGI: 3.39 µM
HCT-15
  GI50: 1.82 µM
  LC50: 5.89 µM
  TGI: 3.24 µM
ACHN
  GI50: 1.86 µM
  CC50: 5.89 µM
  TGI: 3.31 µM
A549
  GI50: 1.74 µM
  CC50: 6.31 µM
  TGI: 3.31 µM
UACC-257
  GI50: 1.66 µM
  CC50: 6.46 µM
  TGI: 3.31 µM
SF-539
  GI50: 1.35 µM
  LC50: 5.5 µM
  TGI: 2.69 µM
KM12
  GI50: 1.82 µM
  CC50: 5.62 µM
  TGI: 3.16 µM
LOX IMVI
  GI50: 1.82 µM
  LC50: 5.89 µM
  TGI: 3.31 µM
NCI-H522
  GI50: 1.91 µM
  CC50: 6.61 µM
  TGI: 3.55 µM
SK-MEL-28
  GI50: 1.86 µM
  LC50: 5.75 µM
  TGI: 3.24 µM
Malme-3M
  GI50: 1.95 µM
  LC50: 6.03 µM
  TGI: 3.39 µM
K562
  GI50: 1.41 µM
  LC50: 5.62 µM
  TGI: 2.82 µM
UACC-62
  GI50: 1.82 µM
  LC50: 6.61 µM
  TGI: 3.47 µM
[1]
  GI50: 0.0871 µM
  LC50: 6.61 µM
  TGI: 2.51 µM
HOP-92
  GI50: 1.55 µM
  LC50: 5.89 µM
HOP-92; read-out: Log TGI (converted)
  TGI: 3.02 µM
SNB-19
  GI50: 1.74 µM
  TGI: 3.09 µM
MCF7
  pIC50: 5.46
MDA-MB-231
  GI50: 1.74 µM
  LC50 (50% lethal concentration): 6.46 µM
  TGI: 3.39 µM
